Data set [1] has as its system Caco-2. Nature of the data set: Reduction in viability of human Caco2 cells after 6 hrs by fluorescence assay. The data set is classed as functional, cell-based. The method in brief: (§1)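 A single multiplexed triplex kit read cell viability, cytotoxicity and apoptosis, with caspase-3/7 activity as the apoptosis marker. Compounds were tested over a range of concentrations on cancer lines and normal epithelial Het-1A cells, with DMSO as the vehicle control. Read-outs were compared against the DMSO wells.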

Data set [2] has as its system A549. Description: Reduction in viability of human A549 cells after 6 hrs by fluorescence assay. In kind it is functional, cell-based. The method in brief:
as §1

In data set [3] the test system is ASPC1. Nature of the data set: Reduction in viability of human AsPC1 cells after 6 hrs by fluorescence assay. In kind it is functional, cell-based. The method in brief:
as §1

Data set [4] concerns HET-1A. Description: Reduction in viability of human HET-1A cells after 6 hrs by fluorescence assay. The data set is classed as cell-based. The gist of the method: as §1
The subject of data set [5] is PC-3. Description: Reduction in viability of human PC3 cells after 6 hrs by fluorescence assay. In kind it is functional, cell-based. The gist of the method:
as §1

Data set [6] concerns A549. Nature of the data set: Induction of apoptosis in human A549 cells assessed as increase in caspase 3/7 activity after 6 hrs by caspase glo 3/7 assay. The data set is classed as functional, cell-based. The method in brief: as §1
The subject of data set [7] is Caco-2. Description: Induction of apoptosis in human Caco2 cells assessed as increase in caspase 3/7 activity after 6 hrs by caspase glo 3/7 assay. In kind it is functional, cell-based. The gist of the method:
as §1

The subject of data set [8] is PC-3. Nature of the data set: Induction of apoptosis in human PC3 cells assessed as increase in caspase 3/7 activity after 6 hrs by caspase glo 3/7 assay. In kind it is functional, cell-based. The gist of the method:
as §1

Data set [9] relates to ASPC1. Nature of the data set: Induction of apoptosis in human AsPC1 cells assessed as increase in caspase 3/7 activity after 6 hrs by caspase glo 3/7 assay. The data set is classed as functional, cell-based. The method in brief: as §1
Data set [10] relates to HET-1A. Nature of the data set: Cytotoxicity against human HET-1A cells after 6 hrs by fluorescence assay. In kind it is cell-based. The method in brief:
as §1

For data set [11], the system named is PC-3. Nature of the data set: Cytotoxicity against human PC3 cells after 6 hrs by fluorescence assay. The data set is classed as functional, cell-based. The method in brief: as §1
In data set [12] the test system is HET-1A. Description: Induction of apoptosis in human HET-1A cells assessed as increase in caspase 3/7 activity after 6 hrs by caspase glo 3/7 assay. The data set is classed as cell-based. The method in brief: as §1
Data set [13] concerns ASPC1. Nature of the data set: Cytotoxicity against human AsPC1 cells after 6 hrs by fluorescence assay. The data set is classed as functional, cell-based. The method in brief:
as §1

Data set [14] concerns A549. Description: Cytotoxicity against human A549 cells after 6 hrs by fluorescence assay. In kind it is functional, cell-based. The method in brief: as §1
Data set [15] relates to Caco-2. Nature of the data set: Cytotoxicity against human Caco2 cells after 6 hrs by fluorescence assay. The data set is classed as functional, cell-based. The gist of the method: as §1

Activity calls are given as the source filed them. The rule behind the calls is not given here.

As for `CN1[C@@H]2CCC[C@H]1CC(NC(=O)c1nn(C)c3ccccc13)C2` (stereo partly specified), the result with Caco-2 [1], with A549 [2], in the data set with ASPC1 [3] and with PC-3 [5] was inactive. Besides, the Activity result with HET-1A [4] is given as “Toxic”.
For `CC(=O)Oc1ccccc1C(=O)Nc1ncc([N+](=O)[O-])s1`, the result in the data set on A549 [6], in the data set on Caco-2 [7], with PC-3 [8] and in the data set on ASPC1 [9] was inactive.
With `CC[C@H]1OC(=O)[C@H](C)[C@@H](O[C@H]2C[C@@](C)(OC)[C@@H](O)[C@H](C)O2)[C@H](C)[C@@H](O[C@@H]2O[C@H](C)C[C@H](N(C)C)[C@H]2O)[C@](C)(O)C[C@@H](C)[C@@H]2N[C@@H](COCCOC)O[C@H]([C@H]2C)[C@]1(C)O` [DIRITHROMYCIN], the result in the data set on Caco-2 [1], with A549 [2], in the data set with ASPC1 [3] and in the data set with PC-3 [5] was inactive. The Activity entry in the data set on HET-1A [4] is on record as “Toxic”.
For `COC(=O)C1=C(C)NC(C)=C(C(=O)OCCN(C)Cc2ccccc2)C1c1cccc([N+](=O)[O-])c1` (stereo unspecified) [NICARDIPINE], the Activity entry in the data set with Caco-2 [1], in the data set with HET-1A [10], in the data set with PC-3 [11], with A549 [2], with ASPC1 [3] and in the data set on HET-1A [4] was “Dose-dependent effect” throughout. Moreover, the Activity entry with HET-1A [12], in the data set on Caco-2 [7], with ASPC1 [13], in the data set with A549 [14], with Caco-2 [15] and in the data set with PC-3 [8] was “Dose-dependent effect” each time. In the data set on PC-3 [5], the Activity entry is “Dose-dependent effect”.
As to `O=C(Nc1ccc([N+](=O)[O-])cc1Cl)c1cc(Cl)ccc1O` [NICLOSAMIDE], the Activity entry in the data set on Caco-2 [1], in the data set with A549 [2], with ASPC1 [3], in the data set on HET-1A [4], in the data set on PC-3 [8] and in the data set with PC-3 [5] was “Dose-dependent effect” each time. Besides, the outcome in the data set on A549 [6], in the data set on Caco-2 [7] and in the data set on ASPC1 [9] was Active.
As for `OC1(c2ccc(Cl)c(C(F)(F)F)c2)CCN(CCCC(c2ccc(F)cc2)c2ccc(F)cc2)CC1` [PENFLURIDOL], the Activity result in the data set on Caco-2 [1], in the data set on HET-1A [10], in the data set on PC-3 [11], with A549 [2], with A549 [6] and with ASPC1 [3] was “Dose-dependent effect” in each case. The Activity result with HET-1A [4], in the data set with HET-1A [12], in the data set with Caco-2 [7], with ASPC1 [13], with A549 [14] and in the data set on Caco-2 [15] was “Dose-dependent effect” in each case. The Activity entry in the data set on PC-3 [8] and with PC-3 [5] was “Dose-dependent effect” each time. Moreover, the outcome in the data set on ASPC1 [9] was Active.
Turning to `CN(C)CCCN1c2ccccc2Sc2ccccc21` [PROMAZINE], the Activity entry in the data set on Caco-2 [1], in the data set with HET-1A [10], in the data set on PC-3 [11], with A549 [2], in the data set on A549 [6] and in the data set on ASPC1 [3] was “Dose-dependent effect” throughout. Moreover, the Activity entry in the data set on HET-1A [4], with HET-1A [12], in the data set with Caco-2 [7], in the data set on ASPC1 [13], with A549 [14] and with Caco-2 [15] was “Dose-dependent effect” throughout. Besides, the Activity result in the data set on PC-3 [8] and with PC-3 [5] was “Dose-dependent effect” throughout. For the same compound, the result with ASPC1 [9] was Active.

(Values after ChEMBL document CHEMBL4270671, “Pathway-Based Drug Repositioning for Cancers: Computational Prediction and Experimental Validation” (J Med Chem, 2018).)
